Measurements reported in ChEMBL document CHEMBL1147929, “Synthesis and in vitro photodynamic activities of water-soluble fluorinated tetrapyridylporphyrins as tumor photosensitizers” (Bioorg Med Chem Lett, 2007).
Active and inactive are the calls of the source. The rule behind the calls is not given here.

What was measured:
HeLa [1] = experiment: Induction of apoptosis in HeLa cells assessed as accumulation at subG1 phase by FACS flow cytometry; format: functional, cell-based; conditions: Homo sapiens
Method in brief: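 HeLa cells treated with 0, 4.6, 9.2, 18.4, 27.6 or 36.8 μM porphyrin, then stained with propidium iodide. The sub-G1 population was measured from DNA content histograms by FACS flow cytometry and taken as apoptotic cells. Values are means ± S.D.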

HeLa [2] = experiment: Phototoxicity against HeLa cells assessed as photo-induced growth inhibition after 48 hrs by MTT assay; format: functional, cell-based, Homo sapiens
Method in brief: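 HeLa cells pre-incubated 1 h with a range of porphyrin concentrations. Without washing, cells were irradiated 1 h with a fluorescent lamp (530–620 nm; 0.44 mW/cm², 1.6 J/cm²). They were then incubated 48 h at 37 °C, and survival fraction was read by MTT. Non-irradiated cells served as dark controls.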

HeLa [3] = experiment: Cytotoxicity in HeLa cells assessed as PDT-induced ROS generation after 2 hrs by flow cytometry; format: functional, cell-based; conditions: Homo sapiens
Method in brief: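 HeLa cells exposed to porphyrins at […] for 2 h, then irradiated with visible light. Intracellular ROS probed with 2,7-dichlorofluorescin (DCF). DCF fluorescence read by flow cytometry after 2 h of porphyrin treatment. Untreated cells served as baseline.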

[4] = Homo sapiens, HeLa, light or radiation study, 48 h

## C[n+]1ccc(-c2c3nc(c(-c4cc[n+](C)cc4F)c4ccc([nH]4)c(-c4cc[n+](C)cc4F)c4nc(c(-c5cc[n+](C)cc5F)c5ccc2[nH]5)C=C4)C=C3)c(F)c1
HeLa [1]
  Activity: Dose-dependent effect
HeLa [2]; [4]
  IC50: 40000 nM
HeLa [3]
  Activity: Active

## C[n+]1cccc(-c2c3nc(c(-c4ccc[n+](C)c4F)c4ccc([nH]4)c(-c4ccc[n+](C)c4F)c4nc(c(-c5ccc[n+](C)c5F)c5ccc2[nH]5)C=C4)C=C3)c1F
HeLa [1]
  Activity: Dose-dependent effect
HeLa [2]; hela
  IC50: 1100 nM
HeLa [3]
  Activity: Active

## C[n+]1ccc(-c2c3nc(c(-c4cc[n+](C)cc4)c4ccc([nH]4)c(-c4cc[n+](C)cc4)c4ccc([nH]4)c(-c4cc[n+](C)cc4)c4nc2C=C4)C=C3)cc1
HeLa [3]
  Activity: Active

## C[n+]1cc(F)c(-c2c3nc(c(-c4c(F)c[n+](C)cc4F)c4ccc([nH]4)c(-c4c(F)c[n+](C)cc4F)c4nc(c(-c5c(F)c[n+](C)cc5F)c5ccc2[nH]5)C=C4)C=C3)c(F)c1
HeLa [2]; hela
  IC50: 870 nM
HeLa [3]
  Activity: Active

## C[n+]1ccc(-c2c3nc(c(-c4cc[n+](C)cc4)c4ccc([nH]4)c(-c4cc[n+](C)cc4)c4nc(c(-c5cc[n+](C)cc5)c5ccc2[nH]5)C=C4)C=C3)cc1
HeLa [2]; [4]
  IC50: 3000 nM
